ChEMBL document CHEMBL1139597, “Evaluation of 3-substituted arginine analogs as selective inhibitors of human nitric oxide synthase isozymes” (Bioorg Med Chem Lett, 2005)

How the values were obtained:
Nitric oxide synthase 3 = biological target: T1, Nitric oxide synthase 3 (Homo sapiens, UniProt P29474); assay: Inhibitory concentration against human endothelial nitric oxide synthase expressed in Sf-9 cells
T1 sequence (P29474 whole entry): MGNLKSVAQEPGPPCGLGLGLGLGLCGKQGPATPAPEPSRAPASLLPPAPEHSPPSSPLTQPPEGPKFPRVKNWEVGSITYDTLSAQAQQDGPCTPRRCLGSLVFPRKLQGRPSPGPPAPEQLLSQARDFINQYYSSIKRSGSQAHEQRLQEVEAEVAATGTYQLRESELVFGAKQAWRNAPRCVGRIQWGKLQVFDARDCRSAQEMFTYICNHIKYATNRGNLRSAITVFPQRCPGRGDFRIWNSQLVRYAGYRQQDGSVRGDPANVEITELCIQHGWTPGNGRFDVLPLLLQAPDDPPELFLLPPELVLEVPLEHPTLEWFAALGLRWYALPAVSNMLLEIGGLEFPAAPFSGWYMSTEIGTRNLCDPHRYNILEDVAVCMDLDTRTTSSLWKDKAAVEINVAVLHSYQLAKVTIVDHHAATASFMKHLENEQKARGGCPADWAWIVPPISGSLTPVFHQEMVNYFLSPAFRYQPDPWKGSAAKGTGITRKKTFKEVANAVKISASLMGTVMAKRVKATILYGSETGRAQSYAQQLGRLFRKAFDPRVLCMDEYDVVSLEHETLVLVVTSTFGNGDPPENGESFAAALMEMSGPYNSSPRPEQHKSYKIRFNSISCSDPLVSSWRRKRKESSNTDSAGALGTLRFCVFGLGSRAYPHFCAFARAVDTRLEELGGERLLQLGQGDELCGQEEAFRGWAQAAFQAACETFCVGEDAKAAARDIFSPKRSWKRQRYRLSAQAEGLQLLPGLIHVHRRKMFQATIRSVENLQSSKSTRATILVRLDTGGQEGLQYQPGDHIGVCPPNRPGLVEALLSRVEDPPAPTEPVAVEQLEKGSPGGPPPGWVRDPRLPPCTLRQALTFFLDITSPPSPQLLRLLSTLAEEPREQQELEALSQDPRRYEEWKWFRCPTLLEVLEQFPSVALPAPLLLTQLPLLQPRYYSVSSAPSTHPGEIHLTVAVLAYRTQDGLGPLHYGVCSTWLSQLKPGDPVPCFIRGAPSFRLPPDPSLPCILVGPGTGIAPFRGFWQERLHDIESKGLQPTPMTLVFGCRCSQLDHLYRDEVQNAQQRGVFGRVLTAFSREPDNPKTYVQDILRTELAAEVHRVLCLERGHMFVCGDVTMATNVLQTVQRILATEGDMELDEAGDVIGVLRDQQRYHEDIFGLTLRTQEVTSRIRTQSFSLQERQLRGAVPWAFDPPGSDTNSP
Summary of the method: (§1)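 Recombinant human NOS isozyme produced in Sf-9 insect cells. Enzyme activity was followed as conversion of [¹⁴C]-L-Arg to [¹⁴C]-L-Cit, and IC50 was calculated from the concentration dependence of inhibition. Inhibitors were tested up to 1 mM.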

Nitric oxide synthase 1 = Nitric oxide synthase 1 (Homo sapiens, UniProt P29475); assay: Inhibitory concentration against human neuronal nitric oxide synthase expressed in Sf-9 cells; summary of the method: as §1
Sequence of Nitric oxide synthase 1 (P29475 whole entry): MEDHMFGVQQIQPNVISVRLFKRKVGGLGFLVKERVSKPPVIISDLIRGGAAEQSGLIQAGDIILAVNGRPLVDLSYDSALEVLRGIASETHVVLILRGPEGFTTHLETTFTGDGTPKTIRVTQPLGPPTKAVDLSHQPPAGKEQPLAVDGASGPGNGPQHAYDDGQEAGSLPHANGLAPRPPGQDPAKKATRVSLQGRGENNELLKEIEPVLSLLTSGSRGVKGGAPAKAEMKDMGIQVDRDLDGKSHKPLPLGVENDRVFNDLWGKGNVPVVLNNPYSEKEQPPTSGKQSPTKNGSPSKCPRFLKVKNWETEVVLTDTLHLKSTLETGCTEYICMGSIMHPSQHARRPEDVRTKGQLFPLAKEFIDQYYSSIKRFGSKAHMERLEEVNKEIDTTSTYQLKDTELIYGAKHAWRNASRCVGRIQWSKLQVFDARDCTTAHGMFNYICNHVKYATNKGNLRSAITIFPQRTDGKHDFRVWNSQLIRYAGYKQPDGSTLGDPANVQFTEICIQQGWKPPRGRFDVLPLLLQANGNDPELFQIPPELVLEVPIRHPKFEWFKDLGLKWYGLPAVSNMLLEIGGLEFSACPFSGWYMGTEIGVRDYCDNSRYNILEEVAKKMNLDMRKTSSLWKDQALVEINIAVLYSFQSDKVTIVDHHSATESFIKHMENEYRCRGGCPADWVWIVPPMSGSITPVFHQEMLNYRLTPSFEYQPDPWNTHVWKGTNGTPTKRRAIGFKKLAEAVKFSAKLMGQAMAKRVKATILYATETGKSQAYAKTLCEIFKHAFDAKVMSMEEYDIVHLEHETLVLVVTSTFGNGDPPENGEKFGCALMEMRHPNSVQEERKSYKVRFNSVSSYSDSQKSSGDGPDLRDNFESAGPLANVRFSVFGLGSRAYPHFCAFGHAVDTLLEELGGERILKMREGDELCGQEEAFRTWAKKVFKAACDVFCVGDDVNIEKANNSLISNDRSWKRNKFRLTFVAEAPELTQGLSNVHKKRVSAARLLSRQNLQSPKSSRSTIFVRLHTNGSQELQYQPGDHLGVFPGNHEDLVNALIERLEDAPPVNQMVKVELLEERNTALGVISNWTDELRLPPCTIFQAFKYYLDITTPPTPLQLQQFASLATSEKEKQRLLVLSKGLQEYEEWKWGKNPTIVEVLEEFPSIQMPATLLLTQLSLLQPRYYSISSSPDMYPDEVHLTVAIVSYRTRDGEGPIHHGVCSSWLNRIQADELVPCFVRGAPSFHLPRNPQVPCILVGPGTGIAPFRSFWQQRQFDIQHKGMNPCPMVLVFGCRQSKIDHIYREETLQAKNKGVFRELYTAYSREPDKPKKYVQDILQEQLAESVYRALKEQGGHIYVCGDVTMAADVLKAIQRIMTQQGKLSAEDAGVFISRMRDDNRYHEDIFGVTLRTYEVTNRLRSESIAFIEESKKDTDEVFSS

[1] = biological target: Nitric oxide synthase, inducible (Homo sapiens, UniProt P35228); assay: Inhibitory concentration against human inducible nitric oxide synthase expressed in Sf-9 cells; summary of the method: as §1
Sequence of Nitric oxide synthase, inducible (P35228 whole entry): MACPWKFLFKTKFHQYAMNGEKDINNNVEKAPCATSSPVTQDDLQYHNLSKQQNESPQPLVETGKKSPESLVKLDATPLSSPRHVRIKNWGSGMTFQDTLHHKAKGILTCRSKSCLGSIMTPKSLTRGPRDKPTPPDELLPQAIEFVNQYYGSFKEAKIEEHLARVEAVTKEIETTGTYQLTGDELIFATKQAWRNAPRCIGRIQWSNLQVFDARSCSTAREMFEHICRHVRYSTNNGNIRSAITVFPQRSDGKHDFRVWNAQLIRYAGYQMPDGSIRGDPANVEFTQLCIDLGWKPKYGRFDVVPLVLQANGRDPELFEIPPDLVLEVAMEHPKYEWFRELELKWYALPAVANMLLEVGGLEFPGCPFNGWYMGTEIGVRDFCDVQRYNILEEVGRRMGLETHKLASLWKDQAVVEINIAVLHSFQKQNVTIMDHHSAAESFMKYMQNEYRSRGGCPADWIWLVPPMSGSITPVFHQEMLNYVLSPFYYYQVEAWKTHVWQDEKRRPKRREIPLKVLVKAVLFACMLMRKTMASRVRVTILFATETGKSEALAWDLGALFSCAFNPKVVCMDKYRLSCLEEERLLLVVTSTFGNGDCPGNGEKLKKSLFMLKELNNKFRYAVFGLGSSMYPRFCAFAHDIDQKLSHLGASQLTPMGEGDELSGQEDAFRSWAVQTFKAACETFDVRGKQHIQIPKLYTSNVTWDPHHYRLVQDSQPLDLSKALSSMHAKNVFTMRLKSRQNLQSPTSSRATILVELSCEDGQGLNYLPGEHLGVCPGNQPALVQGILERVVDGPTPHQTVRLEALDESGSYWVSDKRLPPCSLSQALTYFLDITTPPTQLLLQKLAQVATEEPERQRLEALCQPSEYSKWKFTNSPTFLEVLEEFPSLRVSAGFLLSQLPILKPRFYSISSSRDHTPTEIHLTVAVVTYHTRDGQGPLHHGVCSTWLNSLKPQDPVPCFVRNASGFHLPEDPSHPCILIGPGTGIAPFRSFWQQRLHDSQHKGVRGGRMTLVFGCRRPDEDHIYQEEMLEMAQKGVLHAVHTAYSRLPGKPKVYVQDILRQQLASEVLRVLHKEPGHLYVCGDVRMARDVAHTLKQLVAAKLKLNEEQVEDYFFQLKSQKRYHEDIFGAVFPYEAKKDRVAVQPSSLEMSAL

IC50 (Nitric oxide synthase 3) [mM] | IC50 (Nitric oxide synthase 1) [µM] | IC50 [1] [µM] | Compound
> 1 | 36 | 3.9 | CSC(=N)NCCC[C@H](N)C(=O)N[C@@H](Cc1ccccc1)C(=O)O
> 1 | 500 | 370 | CCC[C@@H](CCN=C(N)SC)[C@H](N)C(=O)O
> 1 | > 1000 | > 1000 | CC(=N)NCC[C@@H](C)[C@H](N)C(=O)O
0.006 | – | 4 | CC(=N)NCCC[C@H](N)C(=O)O [L-NIO]
